Assay results reported in the EternaBench riboswitch data.

System: MS2 coat protein
Experiment: apparent Kd, MS2 coat protein; higher = weaker binding; RNA-MaP array; FMN 200 µM where present
Method in brief: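 Green signal was scaled to red-channel RNA signal and control-cluster median Fmax, and the apparent Kd was taken as the median of filtered per-cluster binding-curve fits. The binding series used SNAP-549-labelled MS2 coat protein from 0.7 or 1.5 nM, doubling to 3 µM, on designs transcribed by stalled E. coli RNA polymerase on Illumina sequencing-chip clusters. Each series ran without and then with constant ligand in 100 mM Tris-HCl pH 7.5, 80 mM KCl, 4 mM MgCl2, BSA, DTT, yeast tRNA and Tween-20.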

[1] = designed as: OFF switch for flavin mononucleotide, no ligand
[2] = ligand present: flavin mononucleotide, designed as: OFF switch for flavin mononucleotide
[3] = designed as: ON switch for flavin mononucleotide, no ligand
[4] = ligand present: flavin mononucleotide, designed as: ON switch for flavin mononucleotide

| Sequence | apparent Kd [1] [nM] | apparent Kd [2] [nM] | apparent Kd [3] [nM] | apparent Kd [4] [nM] |
| --- | --- | --- | --- | --- |
| GCCUCACAUGAGGAUCACCCAUGUCAGGAUAUAGGAGACGGUAGCUUUGCUGCCAUCGCUAGAAGGGACUGGCU | 68.2 | 111 |  |  |
| GUAGAGUAAGGAUAUUGUGAAUAGGAUAGAAUGGUUAGAAGCAAGAAGGUACAUGAGGAUCACCCAUGUAAUGU | 22.5 | 23.6 |  |  |
| GUUUCUAUAAGUUAUAUUUAACAGUCAGAAGGUGAUACUACGACAUGAGGAUCACCCAUGUAAUUCAAGGAUAUGAACUUAAUC |  |  | 1570 | 999 |
| UCUGGUCGAGGAUAUGCAUUCGUGCUUCGGCACGUAAGGUCACAUGAGGAUCACCCAUGUAGAAGGCGACCAGA | 19.6 | 35.9 |  |  |
| AAAGUACAUGAGGAUCACCCAUGUUGAAAAAAUCGAGGAUAUGCGAAAAAAAAAAAAAAAGCAGAAGGUGAAAAAA |  |  | 49 | 42.4 |
| GUAUGGGUAGAAGGACAUGAGGAUCACCCAUGUUGUGUGUCUAAGGAUAUUAGAGAAGAUUGACGUAAGAAGGUAGAUGUGUGG | 94.2 | 80.8 |  |  |
| GGCAGCUCAGGAUAUAGUUAAAACGACAUGAGGAUCACCCAUGUGACUGAUAUGCGGCGCCUAGAAGGGAGGUGCC | 18.9 | 18.2 |  |  |
| CCCGUGUUAGGAUAUACGGCACACCUGCCAGCAGGUGUAUAGUAGAAGGAACAUGAGGAUCACCCAUGUAUAGC | 38.1 | 36 |  |  |
| GUCAGCUCGUGAGGAUAUACAUGUGCUGGAUACAGCACUAUUGUGUUCACAUGAGGAUCACCCAUGUAGAAGGCACGAGCUGAU | 17.7 | 87.3 |  |  |
| AACAGUACAGGAUAUACAUGAGGAUCACCCAUGUGAGAUUUAAGUGGCGUACCACAAAGUAGAAGGGUACUGGA | 38 | 187 |  |  |
| UCUGCAUAGUCAGGAUAUGCAAAGUAAUGUAUGGAAACAUACAUUACAACAUGAGGAUCACCCAUGUAGAAGGGACUGUGCAGA | 14 | 13 |  |  |
| AUAUAGAUGGUCAGGAUAUGCUAGUGGUAACAGUAGCAGAAGGGACAUGAGGAUCACCCAUGUAGAUACUGCUC | 18 | 32.2 |  |  |
| CGAUGAGGUGUGAGGAUAUCGUGUUCGAAAGAACGUGAGAAGGCACAUGAGGAUCACCCAUGUCAACCUUGUCG | 17.3 | 15.6 |  |  |
| GGGUGGCGUACAGGAUAUGUGGUACAUGAGGAUCACCCAUGUGCAUAUGAUGUUCGUGUGUCAUCAUAGAAGGGUACGUCGCUA |  |  | 91.2 | 59.2 |
| UCAGGCUUCGAGAAGGACAUGAAUCGUAGCAUUGCUACGAUCAUAGAUACAUGAGGAUCACCCAUGUAGGAUAUCGGAGUCUGC | 5.8 | 5.87 |  |  |
| UGGUACUAGGGAGGAUAUGGGAAGAUACAUGAGGAUCACCCAUGUUUUAGAAUGCCGAGAGGCAACUAGAAGGCCCUAGUACCU |  |  | 1110 | 74.5 |
| UGGUACUAGGGAGGAUAUGGGAAGAUACAUGAGGAUCACCCAUGUUUCAGAAUGCCGAGAGGCAACUAGAAGGCCCUAGUACCU |  |  | 59.7 | 6.38 |
| ACGCGAUGGGAGAAGGUACUUUAAUUAGGUUACACAUGAGGAUCACCCAUGUAAGGAUAUCCCAUCGUUAAAUAUUAUACAGCA | 6.16 | 5.41 |  |  |
| GGCGACCUAGGAUAUACAUGAGGAUCACCCAUGUUUAUCUAUUAGAUGAAGACGGGUUGUAGAAGGAGGAUAUU | 15.5 | 18.2 |  |  |
| AGCUCGUACACAGGAUAUCCGUUGCUGCGCACUGGAGAAGGGUGACAUCCGCACAUGAGGAUCACCCAUGUACCGGGACAAUAU |  |  | 282 | 640 |
| AGAAAUUAGUGAGGAUAUGCAUAAUAUUUAGCUGCAGAAGGCACGGACCACAAGACAUGAGGAUCACCCAUGUGGUAUAUAGAU | 24.9 | 30.9 |  |  |
| CCGGAAACGGGUAGCUCACAUGAGGAUCACCCAUGUGAAACACAGGAUAUGGAUCCUAAUUGGAUCCAGAAGGGUGUGAGCUAC |  |  | 58 | 20.3 |
| CAGGUAGCUAGAGGAUAUACACGUCUGGAUAAACCAGACGAAUAAACCACAUGAGGAUCACCCAUGUAGAAGGCUAGCUGCCUG | 15.2 | 22.7 |  |  |
| GCCAUCGCAUGAGGAUAUGGUCACCUUUGGUGACCAGAAGGCAUGUCAUAAGACAUGAGGAUCACCCAUGUAGUUAAGAUGGCA |  |  | 843 | 48 |
| ACUAGUUGGUAAGGAUAUCCUACACUAUUCUGACCCGUGCAAGCUACAUGAGGAUCACCCAUGUGGGAGAAGGUGCGUCAACGU | 11 | 10.6 |  |  |
| AAAAAAAAUGUGUAGGAUAUCAGUAAAAAUACAUGAGGAUCACCCAUGUUCAAAAAAAAAAAAACUGAGAAGGACACGGAUGGUCC |  |  | 120 | 55.9 |
| CCUAGUUGGUAAGGAUAUCCUACACUGUUCUGACCCGUGCAAGCUACAUGAGGAUCACCCAUGUGGGAGAAGGUGCGUCGACGC | 24 | 24.9 |  |  |
| UGUUGGAGCAGAGGAUAUACAUGAGGAUCACCCAUGUAAUAAAGUGAAGCCUGGAAACAGGCAAUGUAGAAGGCUGCUCCGACA | 10.1 | 73.6 |  |  |

| Sequence | apparent Kd [1] [nM] | apparent Kd [2] [nM] | apparent Kd [3] [nM] | apparent Kd [4] [nM] |
| --- | --- | --- | --- | --- |
| UGGUCAUCAUCAGGAUAUUAACAUGGGCUACAUUAAGAAGGGAUAGUGAGAUACGAACUGAACGCACAUGAGGAUCACCCAUGU |  |  | 39.6 | 26.5 |
| CCAUAUAAAUAAGGAUAUUAAGUUGAUUAUCCUCAAACAUGAGGAUCACCCAUGUAUAGUCUUAUUAAGAAGGUAUAGUGUUGG |  |  | 608 | 545 |
| ACAUGAGGAUCACCCAUGUAACAUGUGAAUUAAUUCUUUAACAGAAGGCGAAUAUAUAACAUUGUCGAGGAUAUGUACUUAUGU | 9.85 | 7.41 |  |  |
| AGAUGACAAAGUCAUCUCGCGCAGACAUGAGGAUCACCCAUGUAGGAUAUAUUACUCAAAGAGUAAUAGAAGGACAUGUGUCUU | 33.5 | 91.7 |  |  |
| GCCAUUGCAUGAGGAUAUGCUCCCGUUUCGGGAGCAGAAGGCAUGUCAUAAGACAUGAGGAUCACCCAUGUAGUUAAGAUGGCA |  |  | 398 | 15.2 |
| GUAGCAUUCUGAGGAUAUUCAUACCGGAAACGGACAUGAGGAUCACCCAUGUGGCGAAAGCCUAGGGAGAAGGCAGUAUGCUAC |  |  | 56.6 | 13.8 |
| AAAAGACAUGAGGAUCACCCAUGUUAGGAUAUCGUGCAGAAAAAAAAAAAAAACUGCACGAGAAGGAACAAGGA | 73.5 | 88.5 |  |  |
| UGUGCGUUGAUCUUCGAUCGGAGUACAUGAGGAUCACCCAUGUAGGAUAUUCAAAGACGCAGAUAGGAGAAGGACAUCGGAUUA | 9.63 | 8.83 |  |  |
| CAUAGUAAUUAGGAUAUCUGCCGGCUGAACCGAGGAGAAGGGAUUACAUGAGGAUCACCCAUGUGGUCCUAAGA | 17 | 18.7 |  |  |
| GGGAUAAGGCAGAAGGACAUGAGGAUCACCCAUGUAGGAUAUGCCUACAUCCGCAUCUUAGGUCUCGCUCUGUCGCGACCCUCU |  |  | 8.99 | 5.29 |
| AAAGGCCAAGGAUAUACAUGAGGAUCACCCAUGUCGAGUCCCGGGCAUGUAAGUUGGUGUAGAAGGUGGAAGAA | 13.4 | 13.5 |  |  |
| UACGGACAUGAGGAUCACCCAUGUGAGGAUAUCGGUACCGAUAGCAUAAUAUAAUCGGCGAGAAGGCACAGCGU | 32.7 | 42.8 |  |  |
| AAUGUCUGAGGAUAUCGUUUUUUGUACAUGAGGAUCACCCAUGUCCAAUUUUGUAUAUUACGAGAAGGCAGUGGAA | 14.9 | 22.4 |  |  |
| CUAAAAGUCGAGGAUAUGCACCGGCUUUUUGACGCAGAAGGCGACACAUGAGGAUCACCCAUGUCGGUACGCGA | 12.2 | 13 |  |  |
| AUGUACCUAGGAUAUACAUGAGGAUCACCCAUGUAGCUUCACGUGGUAGGAUCCUUUGGUAGAAGGAGGAUCUU | 37.3 | 68.2 |  |  |
| CCCGUGUGUUAAGGAUAUGGCAGGCGCGUUGAACCAGAAGGUAGCACAUGAGGAUCACCCAUGUGAAUGCUCGCGACUCGAGCG | 43.6 | 18.2 |  |  |
| UUAUUUAGUGUGAGGAUAUGCUGGUCGAUAGAUCAGCAGAAGGCACAUGAGGAUCACCCAUGUAAUAUAUUAAA | 58.9 | 248 |  |  |
| UUAAUUAAUUAAUUCGUCAUUACAUGAGGAUCACCCAUGUAUAAGGAUAUGCAGUGGAAUACACUGCAGAAGGUAUACAAGACG | 18.4 | 26.6 |  |  |
| UCCUGACAUGAGGAUCACCCAUGUUAGGAUAUGGCUUAGGGCGCGUCUGUGUGUUGGGUUAGAAGGGAUGUGGG | 17.6 | 16.8 |  |  |
| UUACCUCAUGAGAAGGCGAUCAUGAAACAUGAUCGAGGAUAUCAUGUAAACAUGAGGAUCACCCAUGUAUGGGUAUUAUGGUAG |  |  | 198 | 56.8 |
| CACAAGAAAGUCGAAGGUUGAAGUAGAAGGACUAUAACAUGACAUGAGGAUCACCCAUGUGCCAAGUAGGAUAUGCUUUAAUCG | 7.7 | 7.38 |  |  |
| GAUCAGAUAGGAUAUACAGGCUCGUCUUUAUAUUGAUCCCGACAUGAGGAUCACCCAUGUAGAAGGAUCAGAUC | 16.4 | 45.7 |  |  |
| AGACCGUUCGAGAAGGUGCGAGAGAAAUGUGAGUGAGGAUAUUGAAACAUGAGGAUCACCCAUGUCAUGAGGAUCGCCGAUGUG |  |  | 39.6 | 31.6 |
| CGUAGGAUGCAGAAGGCAUGAACAUGAGGAUCACCCAUGUGAAAACACAUGAGGAUAUGCAUCCUACGAAAAGUGCGAAAGCAC |  |  | 5.89 | 4.69 |
| GCCUUAUCGGUCAGGAUAUACACCCGCCAGUUGUUGUAGAAGGGACAUGAGGAUCACCCAUGUACAUUACAUUG | 21.2 | 33.8 |  |  |
| AAUAAACUCACAGGAUAUAGCAGAGGUCGCGUGUACUUACAGGCGACGAGGCUAGAAGGGUGACCACAUGAGGAUCACCCAUGU |  |  | 1010 | 113 |
| CAUAUACAUGAGGAUCACCCAUGUUAGGAUAUGUUUUAACCGCGCGCAGGGUUAGUUGGCAGAAGGGAUCUGGG | 31.4 | 39 |  |  |
